Our source for the inhibition values is ChEMBL document CHEMBL1141882, “Synthesis and biological testing of purine derivatives as potential ATP-competitive kinase inhibitors” (J Med Chem, 2005).

Assay [1] deals with cAMP-dependent protein kinase (PKA) (Homo sapiens) (UniProt P22694+P17612+P22612). Description: Inhibition of human cAMP-dependent protein kinase (PKA). In kind it is protein assay. On the set-up: concentration or dose not given beside the values. As to conditions: concentration not given here.
Assay [2] has as its target Rho-associated protein kinase 2 (Homo sapiens) (UniProt O75116). Nature of the assay: Inhibition of human Rho-dependent protein kinase-II at 30 uM.
In assay [3] the target is Mitogen-activated protein kinase 1 (Homo sapiens) (UniProt P28482). Nature of the assay: Inhibition of human Mitogen-activated protein kinase 2 at 30 uM. The method in brief: (§1)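 Kinase activity assayed with ATP at 100 µM, deliberately higher than usual assay ATP levels because the inhibitors are assumed ATP-competitive. Results are reported as percent inhibition of each kinase.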

The target in assay [4] is Mitogen-activated protein kinase 9 (Homo sapiens) (UniProt P45984). Description: Inhibition of human c-Jun N-terminal kinase-2 alpha-2 at 30 uM. In short, it runs like this: as §1
Sequence of Mitogen-activated protein kinase 9 (Homo sapiens) (P45984 whole entry, looked up): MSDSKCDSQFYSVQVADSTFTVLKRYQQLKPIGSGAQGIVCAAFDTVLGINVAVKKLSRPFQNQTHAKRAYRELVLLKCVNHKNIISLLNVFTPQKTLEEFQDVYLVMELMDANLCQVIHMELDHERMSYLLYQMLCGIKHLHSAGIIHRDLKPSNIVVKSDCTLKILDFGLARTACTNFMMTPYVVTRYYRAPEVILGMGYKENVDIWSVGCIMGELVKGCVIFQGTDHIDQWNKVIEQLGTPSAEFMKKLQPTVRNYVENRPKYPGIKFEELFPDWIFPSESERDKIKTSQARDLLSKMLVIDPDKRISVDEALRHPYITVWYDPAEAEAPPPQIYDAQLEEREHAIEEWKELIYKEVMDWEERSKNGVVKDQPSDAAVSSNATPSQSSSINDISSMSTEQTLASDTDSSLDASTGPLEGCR
In assay [5] the target is RAF proto-oncogene serine/threonine-protein kinase (Homo sapiens) (UniProt P04049). Description: Inhibition of human RAF proto-oncogene serine/threonine-protein kinase at 30 uM. In short, it runs like this:
as §1

Assay [6] has as its target Mitogen-activated protein kinase 8 (Homo sapiens) (UniProt P45983). Nature of the assay: Inhibition of human c-Jun N-terminal kinase-1 alpha-1 at 30 uM. In short, it runs like this:
as §1

Assay [7] concerns the target Tyrosine-protein kinase Lck (Homo sapiens) (UniProt P06239). Nature of the assay: Inhibition of human lymphocyte protein tyrosine kinase Lck at 30 uM. In short, it runs like this: as §1
Assay [8] deals with Dual specificity mitogen-activated protein kinase kinase 1 (Homo sapiens) (UniProt Q02750). Description: Inhibition of human Mitogen activated protein kinase kinase 1 (MEK1) at 30 uM. In short, it runs like this:
as §1

The target of assay [9] is Ca2+/calmodulin-dependent protein kinase II (CaM kinase II) (Rattus norvegicus) (UniProt P11275+P08413+P15791+P11730). Nature of the assay: Inhibition of rat Calcium/calmodulin-dependent protein kinase type II at 30 uM. The assay is classed as protein assay. The method in brief:
as §1

In assay [10] the target is RAC-alpha serine/threonine-protein kinase (Homo sapiens) (UniProt P31749). Description: Inhibition of human Protein kinase B alpha at 30 uM. The method in brief:
as §1

The target in assay [11] is Protein kinase C alpha type (Homo sapiens) (UniProt P17252). Description: Inhibition of human Protein kinase C alpha. The arrangement: concentration or dose not given beside the values. As to conditions: concentration not given here.
For assay [12], the target named is Mitogen-activated protein kinase 10 (Rattus norvegicus) (UniProt P49187). Nature of the assay: Inhibition of rat c-Jun N-terminal kinase-3 at 30 uM. The method in brief: as §1
In assay [13] the target is Mitogen-activated protein kinase 14 (Homo sapiens) (UniProt Q16539). Nature of the assay: Inhibition of human stress-activated protein kinase-2 alpha (p38 MAP-kinase) at 30 uM. In short, it runs like this:
as §1

Assay [14] concerns the target Glycogen synthase kinase-3 beta (Homo sapiens) (UniProt P49841). Description: Inhibition of human Glycogen synthase kinase-3 beta at 30 uM. In short, it runs like this: as §1
Assay [15] addresses Mitogen-activated protein kinase 1 (Homo sapiens) (UniProt P28482). Description: Inhibition of human Mitogen-activated protein kinase 1 at 30 uM.

Sequence of RAC-alpha serine/threonine-protein kinase (Homo sapiens) (P31749 whole entry): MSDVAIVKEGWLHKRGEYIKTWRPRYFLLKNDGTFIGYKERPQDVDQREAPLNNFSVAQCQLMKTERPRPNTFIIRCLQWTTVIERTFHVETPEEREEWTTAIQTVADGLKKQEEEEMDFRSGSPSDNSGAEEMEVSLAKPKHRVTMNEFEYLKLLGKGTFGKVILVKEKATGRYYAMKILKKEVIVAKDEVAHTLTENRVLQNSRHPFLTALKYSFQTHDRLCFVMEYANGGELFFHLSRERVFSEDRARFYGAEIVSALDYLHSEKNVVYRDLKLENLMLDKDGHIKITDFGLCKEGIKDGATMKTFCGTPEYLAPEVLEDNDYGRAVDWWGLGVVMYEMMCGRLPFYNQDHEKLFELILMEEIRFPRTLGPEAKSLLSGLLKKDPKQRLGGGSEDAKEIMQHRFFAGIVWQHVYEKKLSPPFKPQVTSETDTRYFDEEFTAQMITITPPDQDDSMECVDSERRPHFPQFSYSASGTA
Sequence of RAF proto-oncogene serine/threonine-protein kinase (Homo sapiens) (P04049 whole entry): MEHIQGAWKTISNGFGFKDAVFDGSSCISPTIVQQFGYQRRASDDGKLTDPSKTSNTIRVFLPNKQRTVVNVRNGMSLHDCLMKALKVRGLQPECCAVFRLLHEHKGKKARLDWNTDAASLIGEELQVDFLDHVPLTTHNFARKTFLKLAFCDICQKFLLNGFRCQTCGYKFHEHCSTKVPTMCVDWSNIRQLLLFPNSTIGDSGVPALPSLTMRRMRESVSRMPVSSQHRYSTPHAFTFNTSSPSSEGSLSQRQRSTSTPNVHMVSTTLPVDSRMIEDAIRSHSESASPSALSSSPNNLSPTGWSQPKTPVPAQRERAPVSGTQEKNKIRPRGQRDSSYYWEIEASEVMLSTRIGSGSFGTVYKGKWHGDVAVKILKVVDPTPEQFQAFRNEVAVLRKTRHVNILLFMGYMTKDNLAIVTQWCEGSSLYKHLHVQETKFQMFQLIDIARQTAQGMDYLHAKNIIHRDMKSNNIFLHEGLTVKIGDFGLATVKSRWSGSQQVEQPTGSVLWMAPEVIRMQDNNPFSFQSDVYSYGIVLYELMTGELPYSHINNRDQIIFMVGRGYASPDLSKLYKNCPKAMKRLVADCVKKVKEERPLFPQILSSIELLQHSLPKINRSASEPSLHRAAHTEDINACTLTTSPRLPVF
Sequence of Dual specificity mitogen-activated protein kinase kinase 1 (Homo sapiens) (Q02750 whole entry): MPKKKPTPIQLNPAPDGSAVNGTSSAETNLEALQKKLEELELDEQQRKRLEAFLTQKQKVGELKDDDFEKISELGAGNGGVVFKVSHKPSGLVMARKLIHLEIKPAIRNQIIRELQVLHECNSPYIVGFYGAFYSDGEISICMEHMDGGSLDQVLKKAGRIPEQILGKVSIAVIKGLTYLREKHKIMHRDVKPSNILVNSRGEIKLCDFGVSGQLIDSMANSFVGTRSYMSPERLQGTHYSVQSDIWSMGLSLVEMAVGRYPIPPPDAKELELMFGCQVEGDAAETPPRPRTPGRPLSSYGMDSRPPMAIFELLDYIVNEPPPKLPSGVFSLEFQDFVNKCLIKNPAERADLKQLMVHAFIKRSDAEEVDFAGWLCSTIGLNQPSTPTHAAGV
Sequence of Mitogen-activated protein kinase 14 (Homo sapiens) (Q16539 whole entry): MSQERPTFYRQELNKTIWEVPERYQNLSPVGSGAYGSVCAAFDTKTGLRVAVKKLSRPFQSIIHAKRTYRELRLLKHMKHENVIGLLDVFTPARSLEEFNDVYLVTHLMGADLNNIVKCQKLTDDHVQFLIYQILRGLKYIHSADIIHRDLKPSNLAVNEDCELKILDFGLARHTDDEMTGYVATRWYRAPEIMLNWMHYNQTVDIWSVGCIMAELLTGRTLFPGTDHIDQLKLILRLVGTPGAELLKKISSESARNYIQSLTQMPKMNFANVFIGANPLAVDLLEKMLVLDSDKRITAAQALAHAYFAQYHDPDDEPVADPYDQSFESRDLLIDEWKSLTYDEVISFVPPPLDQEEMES
Sequence of Rho-associated protein kinase 2 (Homo sapiens) (O75116 whole entry, looked up): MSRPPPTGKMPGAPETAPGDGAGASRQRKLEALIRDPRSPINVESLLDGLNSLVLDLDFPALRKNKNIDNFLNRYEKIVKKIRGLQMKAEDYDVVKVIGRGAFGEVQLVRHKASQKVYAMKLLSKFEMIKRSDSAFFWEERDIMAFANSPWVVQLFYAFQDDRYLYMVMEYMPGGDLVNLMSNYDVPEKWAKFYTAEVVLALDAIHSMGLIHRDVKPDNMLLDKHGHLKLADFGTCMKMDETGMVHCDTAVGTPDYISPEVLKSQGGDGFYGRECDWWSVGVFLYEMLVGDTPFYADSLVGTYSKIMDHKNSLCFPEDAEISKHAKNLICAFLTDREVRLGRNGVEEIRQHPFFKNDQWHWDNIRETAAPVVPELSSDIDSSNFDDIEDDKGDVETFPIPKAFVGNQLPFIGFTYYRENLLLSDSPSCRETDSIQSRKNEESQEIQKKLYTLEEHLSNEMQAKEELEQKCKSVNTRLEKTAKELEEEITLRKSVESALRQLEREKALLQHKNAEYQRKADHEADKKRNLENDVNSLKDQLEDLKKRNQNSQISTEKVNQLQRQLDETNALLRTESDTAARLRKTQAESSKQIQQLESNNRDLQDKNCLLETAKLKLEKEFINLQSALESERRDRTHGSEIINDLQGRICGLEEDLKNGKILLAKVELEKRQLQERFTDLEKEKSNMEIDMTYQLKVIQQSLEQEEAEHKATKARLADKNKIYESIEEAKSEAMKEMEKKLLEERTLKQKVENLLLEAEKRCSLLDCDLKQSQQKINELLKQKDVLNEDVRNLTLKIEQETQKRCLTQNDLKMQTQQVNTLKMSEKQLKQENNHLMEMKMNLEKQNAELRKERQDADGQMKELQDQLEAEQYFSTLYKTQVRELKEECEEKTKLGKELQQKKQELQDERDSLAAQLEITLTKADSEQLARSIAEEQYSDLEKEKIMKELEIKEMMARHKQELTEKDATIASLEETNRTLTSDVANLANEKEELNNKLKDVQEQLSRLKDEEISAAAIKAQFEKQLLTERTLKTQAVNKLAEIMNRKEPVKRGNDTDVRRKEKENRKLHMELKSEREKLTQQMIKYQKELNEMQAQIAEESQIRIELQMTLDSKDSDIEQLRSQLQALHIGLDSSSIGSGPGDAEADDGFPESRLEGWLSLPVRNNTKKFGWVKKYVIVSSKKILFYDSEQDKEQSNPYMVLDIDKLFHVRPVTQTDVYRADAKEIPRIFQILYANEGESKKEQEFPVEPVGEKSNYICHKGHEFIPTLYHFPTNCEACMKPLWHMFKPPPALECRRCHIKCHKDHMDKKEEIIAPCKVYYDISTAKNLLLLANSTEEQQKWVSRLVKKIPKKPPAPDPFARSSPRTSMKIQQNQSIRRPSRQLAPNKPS
Sequence of Glycogen synthase kinase-3 beta (Homo sapiens) (P49841 whole entry, looked up): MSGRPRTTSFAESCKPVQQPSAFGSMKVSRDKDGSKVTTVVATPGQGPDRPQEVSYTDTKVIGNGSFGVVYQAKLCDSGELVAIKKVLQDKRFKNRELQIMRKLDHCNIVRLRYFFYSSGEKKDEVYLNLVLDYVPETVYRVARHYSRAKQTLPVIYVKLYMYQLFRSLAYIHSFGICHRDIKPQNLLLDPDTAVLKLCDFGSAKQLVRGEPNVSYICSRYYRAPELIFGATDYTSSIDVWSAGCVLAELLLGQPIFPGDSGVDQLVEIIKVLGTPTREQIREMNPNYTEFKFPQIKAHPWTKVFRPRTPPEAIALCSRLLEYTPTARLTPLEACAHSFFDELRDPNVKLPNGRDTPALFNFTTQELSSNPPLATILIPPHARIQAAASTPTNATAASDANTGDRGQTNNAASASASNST

One may read the inhibition as the drop in the measured response relative to a control, in per cent. Take `Fc1ccc(Oc2[nH]cnc3ncnc2-3)cc1`: the inhibition in [1] was found to be 0%; in assay [2], 9%; in assay [3], 0%; in assay [4] it was 0%; in assay [5], 1%; in [6] it was 0%. Further, the inhibition came to 0% in assay [7]; 0% in [8]; 0% in [9]; 0% in [10]; 3% in [11]; 0% in assay [12]. The inhibition came to 18% in assay [13] and 0% in assay [14].
In the case of `Cn1cnc2c(SCc3ccc(F)cc3)ncnc21`, the inhibition in assay [1] is 0%; in assay [2], 6%; in assay [3] it was 8%; in assay [4], 6%; in assay [5] it was 16%; in [6], 10%. In addition, the inhibition was 5% in [7]; 7% in [8]; 5% in [9]; 11% in assay [10]; 12% in [11]; 9% in [12]. Also, the inhibition was determined as 21% in [13] and 14% in [14].
With `c1ccc(C[n+]2c[nH]c3ncncc32)cc1`, the inhibition in [1] came out at 0%; in assay [2], 7%; in assay [3], 7%; in assay [4], 4%; in assay [5], 10%; in assay [6], 0%. In addition, the inhibition turned out to be 7% in assay [7]; 4% in assay [8]; 7% in assay [9]; 9% in assay [10]; 18% in assay [11]; 13% in assay [12]. Also, the inhibition was determined as 6% in [13] and 13% in assay [14].
Take `c1ccc(Nc2ncnc3[nH]cnc23)cc1`: the inhibition came out at 32% in assay [1]; 48% in assay [2]; 33% in assay [3]; 0% in assay [4]; 19% in assay [5]; 0% in [6]. Further, the inhibition in assay [7] was found to be 39%; in [15] it was 22%; in assay [8] it was 19%; in assay [9], 0%; in [10] it was 14%; in assay [11] it was 6%. Also, the inhibition in [12] amounted to 11%; in [13], 34%; in assay [14], 13%.
Turning to `Cn1cnc2c(/C=C/c3ccccc3)ncnc21`, the inhibition amounted to 0% in [1]; 0% in [2]; 0% in assay [3]; 0% in assay [4]; 8% in [5]; 0% in assay [6]. The inhibition in [7] was 1%; in assay [8] it was 0%; in [9] it was 4%; in assay [10], 0%; in assay [11], 7%; in [12], 8%. Moreover, the figures for the inhibition in [13] and in assay [14] were 12% and 0%, respectively.
For `c1ccc(-[n+]2c[nH]c3ncncc32)cc1`, the inhibition in assay [1], in [2], in assay [3], in assay [4], in assay [5] and in [6] was 0% throughout. In addition, the inhibition in assay [7] turned out to be 2%; in assay [8], 0%; in assay [9], 0%; in [10], 0%; in assay [11], 4%; in [12], 3%. The inhibition in assay [13] was determined as 0%; in [14] it was 4%.
Turning to `Cn1c(-c2ccccc2)nc2c(Sc3ccccc3)ncnc21`, the inhibition in assay [1] is 3%; in assay [2], 1%; in [3] it was 0%; in assay [4] it was 0%; in assay [5], 12%; in assay [6], 0%. Moreover, the inhibition in [7] turned out to be 5%; in assay [8] it was 4%; in assay [9] it was 1%; in assay [10] it was 42%; in [11], 13%; in assay [12], 12%. The inhibition in assay [13] came to 44%; in [14], 0%.
`Fc1ccc(Nc2[nH]cnc3ncnc2-3)cc1`: the inhibition in assay [1] was determined as 40%; in assay [2], 52%; in assay [3], 48%; in assay [4], 0%; in [5], 24%; in assay [6] it was 13%. The inhibition in [7] was found to be 42%; in assay [8], 34%; in [9], 2%; in assay [10] it was 18%; in [11], 17%; in assay [12], 10%. Moreover, the values for the inhibition in assay [13] and in [14] were 30% and 0%, respectively.
In the case of `Fc1ccc(Sc2ncnc3[nH]cnc23)cc1`, the inhibition stood at 10% in assay [1]; 37% in assay [2]; 12% in assay [3]; 1% in assay [4]; 29% in assay [5]; 0% in assay [6]. Also, the inhibition in assay [7] came to 13%; in assay [8], 2%; in assay [9], 0%; in [10] it was 0%; in [11], 9%; in assay [12], 8%. The values for the inhibition in [13] and in assay [14] were 72% and 0%, respectively.
